How the values were obtained:
Format in all cases: functional
[1] = tested on: RPMI-8226; test: Cytotoxicity against human RPMI8226 cells; settings: for CC50: read-out: pLC50 (the source's name) (converted); for TGI: read-out: pTGI (converted)
How it was run: (§1)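 Tested in a 60-cell-line human tumor panel screen; the read-out is growth inhibition, reported as GI50 for each cell line.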

[2] = tested on: NCI-H322M; test: Cytotoxicity against human NCI-H322M cells; settings: for CC50: read-out: pLC50 (the source's name) (converted); for TGI: read-out: pTGI (converted); how it was run: as §1
[3] = Cytotoxicity against human UO31 cells; settings: for GI50 / LC50: UO-31; for TGI: UO-31, read-out: pTGI (converted)
How it was run: (§2)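 Cell line run as part of the 60-cell-line screening panel; growth inhibition was reported as a GI50 for each line.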

[4] = tested on: SNB-19; test: Cytotoxicity against human SNB19 cells; settings: for CC50: read-out: pLC50 (the source's name) (converted); for TGI: read-out: pTGI (converted); how it was run: as §1
[5] = tested on: U-251; test: Cytotoxicity against human U251 cells; settings: for CC50: read-out: pLC50 (the source's name) (converted); for TGI: read-out: pTGI (converted); how it was run: as §2
[6] = Cytotoxicity against human Hs578T cells; settings: Hs-578T; for TGI: read-out: pTGI (converted); how it was run: as §1
[7] = tested on: ACHN; test: Cytotoxicity against human ACHN cells; settings: for TGI: read-out: pTGI (converted); how it was run: as §1
[8] = tested on: HOP-92; test: Cytotoxicity against human HOP92 cells; settings: for CC50: read-out: pLC50 (the source's name) (converted); for TGI: read-out: pTGI (converted); how it was run: as §1
[9] = Cytotoxicity against human EKVX cells; settings: for CC50: read-out: pLC50 (the source's name) (converted); for TGI: read-out: pTGI (converted); how it was run: as §1
[10] = tested on: A498; test: Cytotoxicity against human A498 cells; settings: for CC50: read-out: pLC50 (the source's name) (converted); for TGI: read-out: pTGI (converted); how it was run: as §1
[11] = tested on: A549; test: Cytotoxicity against human A549 cells; settings: for TGI: read-out: pTGI (converted); for CC50: read-out: pLC50 (the source's name) (converted); how it was run: as §1
[12] = tested on: SW-620; test: Cytotoxicity against human SW620 cells; settings: for CC50: read-out: pLC50 (the source's name) (converted); for TGI: read-out: pTGI (converted); how it was run: as §2
[13] = tested on: Malme-3M; test: Cytotoxicity against human MALME-3M cells; settings: for CC50: read-out: pLC50 (the source's name) (converted); for TGI: read-out: pTGI (converted); how it was run: as §1
[14] = tested on: SK-MEL-28; test: Cytotoxicity against human SK-MEL-28 cells; settings: for CC50: read-out: pLC50 (the source's name) (converted); for TGI: read-out: pTGI (converted); how it was run: as §1
[15] = Cytotoxicity against human OVCAR5 cells; settings: for GI50: OVCAR-5; for CC50: OVCAR-5, read-out: pLC50 (the source's name) (converted); for TGI: OVCAR-5, read-out: pTGI (converted); how it was run: as §1
[16] = tested on: NCI-H522; test: Cytotoxicity against human NCI-H522 cells; settings: for CC50: read-out: pLC50 (the source's name) (converted); for TGI: read-out: pTGI (converted); how it was run: as §1
[17] = tested on: SN12C; test: Cytotoxicity against human SN12C cells; settings: for TGI: read-out: pTGI (converted); how it was run: as §1

SMILES: COc1cc(/C=C/c2cc(O)c3cc[nH]c3c2)cc2c1O[C@]1(C)CC[C@@H](O)C(C)(C)[C@H]1C2
- GI50 [1]: 0.316 µM
- CC50 [1]: > 100 µM
- TGI [1]: 2.51 µM
- GI50 [2]: 3.47 µM
- CC50 [2]: > 100 µM
- TGI [2]: 25.1 µM
- GI50 [3]: 0.479 µM
- LC50 [3]: > 100 µM
- TGI [3]: 2.04 µM
- GI50 [4]: 1.32 µM
- CC50 [4]: > 100 µM
- TGI [4]: 18.2 µM
- GI50 [5]: 0.479 µM
- CC50 [5]: > 100 µM
- TGI [5]: 13.8 µM
- GI50 [6]: 0.251 µM
- LC50 [6]: > 100 µM
- TGI [6]: 0.871 µM
- GI50 [7]: 1.1 µM
- LC50 (concentration killing 50% of cells) [7]: > 100 µM
- TGI [7]: 14.1 µM
- GI50 [8]: 1.23 µM
- CC50 [8]: > 100 µM
- TGI [8]: 19.1 µM
- GI50 [9]: 3.47 µM
- CC50 [9]: 91.2 µM
- TGI [9]: 27.5 µM
- GI50 [10]: 1.55 µM
- CC50 [10]: 56.2 µM
- TGI [10]: 8.91 µM
- GI50 [11]: 1.48 µM
- TGI [11]: 3.72 µM
- GI50 [12]: 1.26 µM
- CC50 [12]: 8.13 µM
- TGI [12]: 3.16 µM
- GI50 [13]: 1.74 µM
- CC50 [13]: 52.5 µM
- TGI [13]: 10.7 µM
- GI50 [14]: 1.48 µM
- CC50 [14]: > 100 µM
- TGI [14]: > 100 µM
- GI50 [15]: 7.41 µM
- CC50 [15]: > 100 µM
- TGI [15]: 41.7 µM
- GI50 [16]: 1.29 µM
- CC50 [16]: 41.7 µM
- TGI [16]: 8.32 µM
- GI50 [17]: 7.08 µM
- LC50 [17]: > 100 µM
- TGI [17]: 67.6 µM

SMILES: COc1cc(/C=C/c2cc(O)c3cc(CC=C(C)C)[nH]c3c2)cc2c1O[C@]1(C)CC[C@@H](O)C(C)(C)[C@H]1C2
- GI50 [1]: 0.282 µM
- CC50 [1]: > 100 µM
- TGI [1]: 32.4 µM
- GI50 [2]: 32.4 µM
- CC50 [2]: > 100 µM
- TGI [2]: > 100 µM
- GI50 [3]: 0.479 µM
- LC50 [3]: > 100 µM
- TGI [3]: 5.89 µM
- GI50 [4]: 2.63 µM
- CC50 [4]: > 100 µM
- TGI [4]: > 100 µM
- GI50 [5]: 0.603 µM
- CC50 [5]: > 100 µM
- TGI [5]: > 100 µM
- GI50 [6]: 0.309 µM
- LC50 [6]: > 100 µM
- TGI [6]: > 100 µM
- GI50 [7]: 7.08 µM
- LC50 (concentration killing 50% of cells) [7]: > 100 µM
- TGI [7]: > 100 µM
- GI50 [8]: 1.38 µM
- CC50 [8]: > 100 µM
- TGI [8]: 42.7 µM
- GI50 [9]: 4.79 µM
- CC50 [9]: > 100 µM
- TGI [9]: > 100 µM
- GI50 [10]: 1.02 µM
- CC50 [10]: > 100 µM
- TGI [10]: 22.9 µM
- GI50 [11]: 6.31 µM
- CC50 [11]: > 100 µM
- TGI [11]: > 100 µM
- GI50 [12]: 2.04 µM
- CC50 [12]: 39.8 µM
- TGI [12]: 8.32 µM
- GI50 [13]: 4.9 µM
- CC50 [13]: > 100 µM
- TGI [13]: > 100 µM
- GI50 [14]: 4.68 µM
- CC50 [14]: 91.2 µM
- TGI [14]: 50.1 µM
- GI50 [15]: 25.7 µM
- CC50 [15]: > 100 µM
- TGI [15]: > 100 µM
- GI50 [16]: 4.9 µM
- CC50 [16]: > 100 µM
- TGI [16]: 43.7 µM
- GI50 [17]: 58.9 µM
- LC50 [17]: > 100 µM
- TGI [17]: > 100 µM

SMILES: COc1cc(/C=C/c2cc(O)c3c(CC=C(C)C)c[nH]c3c2)cc2c1O[C@]1(C)CC[C@@H](O)C(C)(C)[C@H]1C2
- GI50 [2]: 10.5 µM
- CC50 [2]: 50.1 µM
- TGI [2]: 50.1 µM
- GI50 [3]: 0.269 µM
- LC50 [3]: 50.1 µM
- TGI [3]: 1.48 µM
- GI50 [4]: 0.708 µM
- CC50 [4]: 50.1 µM
- TGI [4]: 50.1 µM
- GI50 [5]: 0.151 µM
- CC50 [5]: 50.1 µM
- TGI [5]: 50.1 µM
- GI50 [6]: 0.0708 µM
- LC50 [6]: 50.1 µM
- TGI [6]: 1 µM
- GI50 [7]: 1.48 µM
- LC50 (concentration killing 50% of cells) [7]: 50.1 µM
- TGI [7]: 50.1 µM
- GI50 [8]: 0.589 µM
- CC50 [8]: 50.1 µM
- TGI [8]: 50.1 µM
- GI50 [9]: 1.07 µM
- CC50 [9]: 50.1 µM
- TGI [9]: 50.1 µM
- GI50 [10]: 0.129 µM
- CC50 [10]: 50.1 µM
- TGI [10]: 0.724 µM
- GI50 [11]: 1.7 µM
- CC50 [11]: 50.1 µM
- TGI [11]: 50.1 µM
- GI50 [12]: 0.447 µM
- CC50 [12]: 10.7 µM
- TGI [12]: 1.74 µM
- GI50 [14]: 0.55 µM
- CC50 [14]: 50.1 µM
- TGI [14]: 1.91 µM
- GI50 [15]: 15.1 µM
- CC50 [15]: 50.1 µM
- TGI [15]: 50.1 µM
- GI50 [17]: 12 µM
- LC50 [17]: 50.1 µM
- TGI [17]: 50.1 µM
